The nature of series [1]: Lipophilicity, log P of the compound. Format: physicochemical. The conditions noted are these: octanol/water.
In series [2] the test system is A2780. Kind of series: Cytotoxicity against human A2780 cells after 24 hrs by WST-1 assay. It counts as functional. The conditions noted are these: A2780, 24 h. For orientation: Tetrazolium dyes change colour on reduction, which living cells bring about.
The test system of series [3] is A-375. Kind of series: Cell cycle arrest in human A375 cells assessed as accumulation at G2/M phase after 24 hrs by FACS flow cytometry. On the set-up: concentration or dose not given beside the values.
Series [4] in a line: Cytotoxicity against human Gurav cells after 24 hrs by WST-1 assay. Format: functional.
Series [5] deals with A-375. The experiment in a line: Cell cycle arrest in human A375 cells assessed as accumulation at G1 phase after 24 hrs by FACS flow cytometry. Further details: concentration or dose not given beside the values. (In general: In flow cytometry, cells or beads pass a laser one at a time.)
Series [6] relates to KB. Kind of series: Cytotoxicity against human KB cells after 24 hrs by WST-1 assay. It counts as functional.
The next series has as its system COLO 205. The experiment in a line: Cytotoxicity against human COLO205 cells after 24 hrs by SRB assay. The conditions noted are these: COLO 205, 24 h.
Series [7] relates to A-375. The experiment in a line: Cell cycle arrest in human A375 cells assessed as accumulation at S phase after 24 hrs by FACS flow cytometry. On the set-up: concentration or dose not given beside the values.
A further series relates to A549. Kind of series: Cytotoxicity against human A549 cells after 24 hrs by WST-1 assay. It counts as functional. The conditions noted are these: A549, 24 h.
The next series relates to SiHa. Kind of series: Cytotoxicity against human SiHa cells after 24 hrs by SRB assay. (In general: The SRB assay estimates cell density from bound dye.)
In the next series the test system is HOP-62. The experiment in a line: Cytotoxicity against human HOP62 cells after 24 hrs by WST-1 assay. The conditions noted are these: HOP-62, 24 h. Format: functional.
For series [8], the system named is A-375. The experiment in a line: Cell cycle arrest in human A375 cells assessed as accumulation at Sub-G1 phase after 24 hrs by FACS flow cytometry. Further details: concentration or dose not given beside the values.
The test system of the next series is MCF7. The experiment in a line: Cytotoxicity against human MCF7 cells by sulforhodamine B assay.
The subject of series [9] is PC-3. Kind of series: Cytotoxicity against human PC3 cells after 24 hrs by WST-1 assay. The conditions noted are these: PC-3, 24 h. Format: functional.
The test system of series [10] is A-375. The experiment in a line: Antitumor activity against human A375 cells assessed as upregulation of p21 protein level at 4 uM after 24 hrs by Western blotting. Format: functional, cell-based. The method, boiled down: (§1)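 A375 cells treated at 4 µM for 24 h. Lysates cleared at 12,000 rpm for 10 min, and protein quantified by Bradford. 30 µg per lane run on 12% SDS-PAGE and transferred to PVDF. Blocked 2 h in TBST with 5% blocking powder. Primary antibody overnight at 4 °C, HRP secondary (1:2000) 1 h at room temperature. β-actin used as loading control; untreated cells as control.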

In series [11] the test system is KB. The experiment in a line: Cytotoxicity against human KB cells after 24 hrs by SRB assay.
In a further series the test system is ZR-75-1. Kind of series: Cytotoxicity against human ZR-75-1 cells by SRB assay.
Series [12] has as its system A-375. Kind of series: Induction of apoptosis in human A375 cells assessed as increase in Caspase 3 activation at 4 uM after 24 hrs by fluorimetry. Format: functional, cell-based. The method, boiled down:
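A375 cells exposed to 4 µM compound. Cell lysate incubated with DEVD-AFC substrate, with or without DEVD-CHO inhibitor, at 37 °C for 1 h in a fluorescent caspase-3 kit. Fluorescence read at excitation 400 nm, emission 505 nm.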

Series [13] relates to A-375. Kind of series: Antitumor activity against human A375 cells assessed as upregulation of pRb protein level at 4 uM after 24 hrs by Western blotting. Format: functional, cell-based. The method, boiled down: as §1
Another series deals with Calf thymus DNA. The experiment in a line: Binding affinity to calf thymus DNA assessed as change in melting temperature after 18 hrs. Format: nucleic-acid assay. The conditions noted are these: Bos taurus. The method, boiled down:
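Thermal melting with duplex CT-DNA (100 µM in phosphate) and ligand (20 µM), added from methanol stock, [PBD]/[DNA] 1:5, in 10 mM sodium phosphate + 1 mM EDTA, pH 7.00; incubated at 37 °C for 18 h. A260 monitored while heating at 1 °C/min over 40–90 °C. Tm taken from d(A260)/dT maxima, corrected for methanol; ΔTm = Tm(DNA+ligand) − Tm(DNA alone); at least three determinations.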

The test system of series [14] is A2780. Kind of series: Cytotoxicity against human A2780 cells by SRB assay.
Series [15] relates to A-375. The experiment in a line: Induction of apoptosis in human A375 cells assessed as increase in cytochrome C protein level at 4 uM after 24 hrs by Western blotting. Format: functional, cell-based. The method, boiled down: as §1
In series [16] the test system is A-375. The experiment in a line: Induction of apoptosis in human A375 cells assessed as increase in PARP protein level at 4 uM after 24 hrs by Western blotting. Format: functional, cell-based. The method, boiled down: as §1
Series [17] relates to A-375. The experiment in a line: Induction of apoptosis in human A375 cells assessed as increase in Bax protein level at 4 uM after 24 hrs by Western blotting. Format: functional, cell-based. The method, boiled down: as §1
Series [18] can be described thus: Cytotoxicity against human DWD cells by SRB assay.
In series [19] the test system is A-375. Kind of series: Antitumor activity against human A375 cells assessed as upregulation of p53 protein level at 4 uM after 24 hrs by Western blotting. It counts as functional, cell-based. The method, boiled down: as §1
Series [20] concerns KB. Kind of series: Cytotoxicity against human KB cells by SRB assay.
The subject of series [21] is Mus musculus. The experiment in a line: Toxicity against SCID mouse assessed as mortality at 20 mg/kg, ip q4d on day 1, 5 and 9. It counts as organism-based. On the set-up: dose 20 mg/kg, route intraperitoneal. The conditions noted are these: in vivo. The method, boiled down:
(§2)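 Male NOD-SCID mice carrying human prostate PC-3 xenografts were dosed at 20 mg/kg ip on days 1, 5 and 9 (q4d). Mortality and body weight were followed over days 1–31, alongside a control group and an adriamycin 5 mg/kg arm. Tumour weight was recorded over the same period.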

In series [22] the test system is Mus musculus. The experiment in a line: Toxicity against SCID mouse assessed as weight loss at 20 mg/kg, ip q4d on day 1, 5 and 9. Format: organism-based. On the set-up: dose 20 mg/kg, route intraperitoneal. The conditions noted are these: in vivo. The method, boiled down:
as §2

A short description of series [23]: Toxicity against SCID mouse. It counts as organism-based. The conditions noted are these: in vivo.
Series [24] relates to PC-3. Kind of series: Antitumor activity against human PC3 cells xenografted in NOD-SCID mouse at 20 mg/kg, ip q4d on day 1, 5 and 9. It counts as functional, organism-based. On the set-up: dose 20 mg/kg. The method, boiled down:
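Human prostate cancer PC-3 xenografts in male NOD-SCID mice. Dosed 20 mg/kg intraperitoneally on days 1, 5 and 9 (q4d). Tumour weight and body weight/survival followed over about 31 days. Adriamycin 5 mg/kg and untreated groups served as comparators.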

A short description of series [25]: Cytotoxicity against human DWD cells after 24 hrs by SRB assay.

The record followed here is ChEMBL document CHEMBL1221395, “Synthesis, anticancer activity and mitochondrial mediated apoptosis inducing ability of 2,5-diaryloxadiazole-pyrrolobenzodiazepine conjugates” (Bioorg Med Chem, 2010).

Each structure is given as a SMILES string. The source made the active and inactive calls. The calls are words filed in the database; no cut-off is given here.

Turning to `COc1cc2c(cc1O)N=C[C@@H]1CCCN1C2=O`, in [1], the logP stood at 0.88. Moreover, the 50% growth inhibitory concentration (GI50) with A2780 [2] was 140 nM; in series [4] it was 160 nM; in the series with KB [6] it was 170 nM; in the series with COLO 205, 110 nM; in the series on A549, 160 nM; with SiHa, 170 nM. The GI50 turned out to be 150 nM with HOP-62, 170 nM with MCF7 and 200 nM with PC-3 [9]. The Activity in the series on A-375 [3] stood at 2.98%; in the series on A-375 [5] it was 73.66%; with A-375 [7], 8.02%; with A-375 [8], 15.33%.
Consider `COc1ccc(-c2nnc(-c3ccc(C(F)(F)F)cc3)o2)cc1OCCCOc1cc2c(cc1OC)C(=O)N1CCC[C@H]1C=N2`, for which, in series [1], the log partition coefficient (logP) stood at 5.07. The Activity came out at 2.26% in the series on A-375 [3], 72.28% with A-375 [5], 7.51% with A-375 [7] and 17.93% in the series with A-375 [8]. The GI50 is less than 100 nM in series [4]; less than 100 nM with KB [11]; less than 100 nM with COLO 205; 110 nM with ZR-75-1; less than 100 nM in the series with A549; less than 100 nM in the series with SiHa. Besides, the GI50 is less than 100 nM with A2780 [14]; less than 100 nM in the series on HOP-62; 110 nM in the series on MCF7; 110 nM in series [18]; 140 nM with PC-3 [9]. For the same compound, the outcome with A-375 [10], with A-375 [12], with A-375 [13], with A-375 [15], in the series on A-375 [16] and in the series on A-375 [17] was Active. The outcome with A-375 [19] was Active. Moreover, the ΔTm with Calf thymus DNA came to 4 °C.
As for `COc1ccc(-c2nnc(-c3ccc(OC)c(OCCCCCOc4cc5c(cc4OC)C(=O)N4CCC[C@H]4C=N5)c3)o2)cc1OC`, the logP in series [1] is 4.68. Further, the 50% growth inhibitory concentration (GI50) (in the series on KB [20]; in [4]; in the series with COLO 205; with ZR-75-1; in the series on A549; in the series on SiHa) was less than 100 nM in each case. Besides, the concentration for 50% growth inhibition (GI50) (in the series with A2780 [14]; in the series on HOP-62; in the series on MCF7; in [18]; with PC-3 [9]) was less than 100 nM in each case. Also, the Activity is 0.99% in the series on A-375 [3]; 59.66% in the series with A-375 [5]; “Non-toxic” in the series with Mus musculus [21]; “Non-toxic” with Mus musculus [22]; 2.68% with A-375 [7]; 36.66% in the series with A-375 [8]. Moreover, the result in the series on A-375 [10], with A-375 [12], in the series on A-375 [13], in the series with PC-3 [24], with A-375 [15] and with A-375 [16] was Active. In addition, the result with A-375 [17] and in the series on A-375 [19] was Active. The shift in melting temperature (ΔTm) with Calf thymus DNA came to 5.8 °C. The MTD in series [23] was less than 50 mg/kg.
With `COc1cccc2c1C(=O)c1c(O)c3c(c(O)c1C2=O)C[C@@](O)(C(=O)CO)C[C@@H]3O[C@H]1C[C@H](N)[C@H](O)[C@H](C)O1` [DOXORUBICIN], the concentration for 50% growth inhibition (GI50) in the series with KB [20] turned out to be 170 nM; in series [25], 100 nM; in series [4], 170 nM; in the series on COLO 205, 140 nM; in the series on SiHa, 170 nM; in the series on A2780 [14] it was 160 nM. In addition, the GI50 was determined as 140 nM with HOP-62 and 170 nM in the series on MCF7.

A word on the logP: it is the decadic logarithm of the partition coefficient of the neutral form, usually between octanol and water. The GI50 is the concentration at which growth is held to half of that of the control. Usually ΔTm stands for the change in melting temperature against a reference sample.
